Results taken from ChEMBL document CHEMBL3734701, “Synthesis and antibacterial activity of 4″-O-(trans-β-arylacrylamido)carbamoyl azithromycin analogs” (2015).
Converted amounts (≈) assume the structure as drawn.

Tests used:
Format in all cases: functional
[1] = test system: Streptococcus pneumoniae; experiment: Antibacterial activity against erythromycin-resistant Streptococcus pneumoniae A22072 expressing mefA gene by broth microdilution method
Method in brief: (§1)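 MICs measured in vitro by broth microdilution following NCCL recommendations, against a Gram-positive panel of sensitive and resistant strains. Azithromycin and clarithromycin were tested alongside as references.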

[2] = test system: Streptococcus pneumoniae; experiment: Antibacterial activity against erythromycin-resistant Streptococcus pneumoniae B1 expressing ermB gene by broth microdilution method; method in brief: as §1
[3] = test system: Staphylococcus aureus; experiment: Antibacterial activity against erythromycin-susceptible Staphylococcus aureus ATCC 25923 by broth microdilution method
Method in brief: (§2)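 Broth microdilution MIC following the NCCL-recommended method. Panel of sensitive and resistant Gram-positive strains: S. pyogenes S2 (erythromycin-susceptible clinical isolate), S. aureus ATCC25923 and S. pneumoniae ATCC49619 (erythromycin-susceptible). Azithromycin and clarithromycin were run alongside as references.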

[4] = test system: Staphylococcus aureus; experiment: Antibacterial activity against methicillin-susceptible Staphylococcus aureus ATCC 29213 by broth microdilution method; method in brief: as §1
[5] = test system: Streptococcus pyogenes; experiment: Antibacterial activity against clinically isolated erythromycin-resistant Streptococcus pyogenes R2 by broth microdilution method; method in brief: as §1
[6] = test system: Streptococcus pneumoniae; experiment: Antibacterial activity against erythromycin-susceptible Streptococcus pneumoniae ATCC 49619 by broth microdilution method; method in brief: as §2
[7] = test system: Staphylococcus aureus; experiment: Antibacterial activity against clinically isolated penicillin-resistant Staphylococcus aureus by broth microdilution method
Method in brief: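 Clinical penicillin-resistant S. aureus isolate, not further characterized, tested in a Gram-positive panel. MIC was measured by broth microdilution following NCCL recommendations, with azithromycin and clarithromycin as references.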

[8] = test system: Streptococcus pyogenes; experiment: Antibacterial activity against clinically isolated erythromycin-susceptible Streptococcus pyogenes S2 by broth microdilution method; method in brief: as §2
[9] = test system: Streptococcus pneumoniae; experiment: Antibacterial activity against erythromycin-resistant Streptococcus pneumoniae AB11 expressing ermB and mefA genes by broth microdilution method; method in brief: as §1
[10] = test system: Streptococcus pneumoniae; experiment: Potency index, ratio of AZM MIC to test compound MIC for erythromycin-resistant Streptococcus pneumoniae B1 expressing ermB gene
[11] = test system: Streptococcus pneumoniae; experiment: Potency index, ratio of EMA MIC to test compound MIC for erythromycin-resistant Streptococcus pneumoniae B1 expressing ermB gene
[12] = test system: Streptococcus pyogenes; experiment: Potency index, ratio of AZM MIC to test compound MIC for clinically isolated erythromycin-resistant Streptococcus pyogenes R2
[13] = test system: Streptococcus pyogenes; experiment: Potency index, ratio of EMA MIC to test compound MIC for clinically isolated erythromycin-resistant Streptococcus pyogenes R2
[14] = test system: Streptococcus pneumoniae; experiment: Potency index, ratio of EMA MIC to test compound MIC for erythromycin-resistant Streptococcus pneumoniae A22072 expressing mefA gene
[15] = test system: Streptococcus pneumoniae; experiment: Potency index, ratio of AZM MIC to test compound MIC for erythromycin-resistant Streptococcus pneumoniae A22072 expressing mefA gene

SMILES | MIC [1] [µg/mL] | MIC [2] [µg/mL] | MIC [3] [µg/mL] | MIC [4] [µg/mL] | MIC [5] [µg/mL] | MIC [6] [µg/mL] | MIC [7] [µg/mL] | MIC [8] [µg/mL] | MIC [9] [µg/mL] | Ratio [10] | Ratio [11] | Ratio [12] | Ratio [13] | Ratio [14] | Ratio [15]
CC[C@@H]1OC(=O)[C@H](C)[C@@H](O[C@H]2C[C@@](C)(OC)[C@@H](OC(=O)NNC(=O)/C=C/c3cc(OC)c(OC)c(OC)c3)[C@H](C)O2)[C@@H](C)[C@@H](O[C@@H]2O[C@H](C)C[C@H](N(C)C)[C@H]2O)[C@](C)(O)C[C@@H](C)CN(C)[C@H](C)[C@@H](OC(=O)NCc2ccccc2)[C@]1(C)O | 2 (≈ 1.72 µM) | 32 (≈ 27.6 µM) | 1 (≈ 0.862 µM) | 4 (≈ 3.45 µM) | 64 (≈ 55.2 µM) | 0.5 (≈ 0.431 µM) | 4 (≈ 3.45 µM) | 1 (≈ 0.862 µM) | 16 (≈ 13.8 µM) | – | – | – | – | – | –
CC[C@@H]1OC(=O)[C@H](C)[C@@H](O[C@H]2C[C@@](C)(OC)[C@@H](OC(=O)NNC(=O)/C=C/c3ccccc3OC)[C@H](C)O2)[C@@H](C)[C@@H](O[C@@H]2O[C@H](C)C[C@H](N(C)C)[C@H]2O)[C@](C)(O)C[C@@H](C)CN(C)[C@H](C)[C@@H](OC(=O)NCc2ccc(OC)cc2)[C@]1(C)O | 0.25 (≈ 0.221 µM) | 4 (≈ 3.54 µM) | 1 (≈ 0.885 µM) | 4 (≈ 3.54 µM) | 64 (≈ 56.6 µM) | 0.25 (≈ 0.221 µM) | 4 (≈ 3.54 µM) | 0.25 (≈ 0.221 µM) | 8 (≈ 7.08 µM) | – | – | – | – | – | –
CC[C@H]1OC(=O)[C@@H](C)[C@H](O[C@@H]2C[C@](C)(OC)[C@H](OC(=O)NNC(=O)/C=C/c3ccc([N+](=O)[O-])cc3)[C@@H](C)O2)[C@H](C)[C@H](O[C@H]2O[C@@H](C)C[C@@H](N(C)C)[C@@H]2O)[C@@](C)(O)C[C@H](C)CN(C)[C@@H](C)[C@H](OC(=O)NCc2ccc(OC)cc2)[C@@]1(C)O | 0.5 (≈ 0.437 µM) | 2 (≈ 1.75 µM) | 4 (≈ 3.49 µM) | 8 (≈ 6.98 µM) | 32 (≈ 27.9 µM) | 1 (≈ 0.873 µM) | 8 (≈ 6.98 µM) | 0.25 (≈ 0.218 µM) | 8 (≈ 6.98 µM) | – | – | – | – | – | –
CC[C@@H]1OC(=O)[C@H](C)[C@@H](O[C@H]2C[C@@](C)(OC)[C@@H](OC(=O)NNC(=O)/C=C/c3cccs3)[C@H](C)O2)[C@@H](C)[C@@H](O[C@@H]2O[C@H](C)C[C@H](N(C)C)[C@H]2O)[C@](C)(O)C[C@@H](C)CN(C)[C@H](C)[C@@H](OC(=O)NCc2ccc(OC)cc2)[C@]1(C)O | 0.03 (≈ 0.0271 µM) | 0.5 (≈ 0.452 µM) | 0.5 (≈ 0.452 µM) | 1 (≈ 0.904 µM) | 32 (≈ 28.9 µM) | 0.25 (≈ 0.226 µM) | 2 (≈ 1.81 µM) | 0.25 (≈ 0.226 µM) | 1 (≈ 0.904 µM) | 256 | 256 | – | – | – | –
CC[C@@H]1OC(=O)[C@H](C)[C@@H](O[C@@H]2C[C@](C)(OC)[C@H](O)[C@@H](C)O2)[C@@H](C)[C@@H](O[C@@H]2O[C@H](C)C[C@H](N(C)C)[C@H]2O)[C@](C)(O)C[C@@H](C)CN(C)[C@H](C)[C@@H](O)[C@]1(C)O | 4 (≈ 5.34 µM) | > 128 | 0.25 (≈ 0.334 µM) | 1 (≈ 1.34 µM) | ≥ 128 | 0.03 (≈ 0.0401 µM) | 0.12 (≈ 0.16 µM) | 0.25 (≈ 0.334 µM) | 256 (≈ 342 µM) | – | – | – | – | – | –
CC[C@H]1OC(=O)[C@@H](C)[C@H](O[C@@H]2C[C@](C)(OC)[C@H](OC(=O)NNC(=O)/C=C/c3ccc(Cl)cc3)[C@@H](C)O2)[C@H](C)[C@H](O[C@H]2O[C@@H](C)C[C@@H](N(C)C)[C@@H]2O)[C@@](C)(O)C[C@H](C)CN(C)[C@@H](C)[C@H](OC(=O)NCc2ccc(OC)cc2)[C@@]1(C)O | 0.12 (≈ 0.106 µM) | 0.25 (≈ 0.22 µM) | 0.5 (≈ 0.441 µM) | 2 (≈ 1.76 µM) | 4 (≈ 3.52 µM) | 0.5 (≈ 0.441 µM) | 2 (≈ 1.76 µM) | 0.5 (≈ 0.441 µM) | 1 (≈ 0.881 µM) | 512 | 512 | 32 | 32 | – | –
CC[C@@H]1OC(=O)[C@H](C)[C@@H](O[C@H]2C[C@@](C)(OC)[C@@H](OC(=O)NNC(=O)/C=C/c3ccccc3OC)[C@H](C)O2)[C@@H](C)[C@@H](O[C@@H]2O[C@H](C)C[C@H](N(C)C)[C@H]2O)[C@](C)(O)C[C@@H](C)CN(C)[C@H](C)[C@@H](OC(=O)NCc2ccccc2)[C@]1(C)O | 0.5 (≈ 0.454 µM) | 16 (≈ 14.5 µM) | 0.5 (≈ 0.454 µM) | 2 (≈ 1.82 µM) | 32 (≈ 29.1 µM) | 0.5 (≈ 0.454 µM) | 2 (≈ 1.82 µM) | 0.25 (≈ 0.227 µM) | 8 (≈ 7.27 µM) | – | – | – | – | – | –
CC[C@@H]1OC(=O)[C@H](C)[C@@H](O[C@H]2C[C@@](C)(OC)[C@@H](OC(=O)NNC(=O)/C=C/c3ccccc3)[C@H](C)O2)[C@@H](C)[C@@H](O[C@@H]2O[C@H](C)C[C@H](N(C)C)[C@H]2O)[C@](C)(O)C[C@@H](C)CN(C)[C@H](C)[C@@H](OC(=O)NCc2ccc(OC)cc2)[C@]1(C)O | 0.25 (≈ 0.227 µM) | 2 (≈ 1.82 µM) | 1 (≈ 0.909 µM) | 4 (≈ 3.64 µM) | 32 (≈ 29.1 µM) | 0.25 (≈ 0.227 µM) | 4 (≈ 3.64 µM) | 0.25 (≈ 0.227 µM) | 8 (≈ 7.27 µM) | – | – | – | – | – | –
CC[C@@H]1OC(=O)[C@H](C)[C@@H](O[C@H]2C[C@@](C)(OC)[C@@H](OC(=O)NNC(=O)/C=C/c3ccco3)[C@H](C)O2)[C@@H](C)[C@@H](O[C@@H]2O[C@H](C)C[C@H](N(C)C)[C@H]2O)[C@](C)(O)C[C@@H](C)CN(C)[C@H](C)[C@@H](OC(=O)NCc2ccc(OC)cc2)[C@]1(C)O | 0.25 (≈ 0.229 µM) | 2 (≈ 1.83 µM) | 1 (≈ 0.917 µM) | 4 (≈ 3.67 µM) | 64 (≈ 58.7 µM) | 0.5 (≈ 0.459 µM) | 2 (≈ 1.83 µM) | 0.25 (≈ 0.229 µM) | 8 (≈ 7.34 µM) | – | – | – | – | – | –
CC[C@H]1OC(=O)[C@@H](C)[C@H](O[C@@H]2C[C@](C)(OC)[C@H](OC(=O)NNC(=O)/C=C/c3ccc(OC)c(OC)c3)[C@@H](C)O2)[C@H](C)[C@H](O[C@H]2O[C@@H](C)C[C@@H](N(C)C)[C@@H]2O)[C@@](C)(O)C[C@H](C)CN(C)[C@@H](C)[C@H](OC(=O)NCc2ccc(OC)cc2)[C@@]1(C)O | 0.25 (≈ 0.215 µM) | 2 (≈ 1.72 µM) | 2 (≈ 1.72 µM) | 4 (≈ 3.45 µM) | 64 (≈ 55.2 µM) | 0.5 (≈ 0.431 µM) | 4 (≈ 3.45 µM) | 0.5 (≈ 0.431 µM) | 8 (≈ 6.89 µM) | – | – | – | – | – | –
CC[C@H]1OC(=O)[C@@H](C)[C@H](O[C@H]2C[C@@](C)(OC)[C@@H](OC(=O)NNC(=O)/C=C/c3cccs3)[C@H](C)O2)[C@@H](C)[C@H](O[C@H]2O[C@@H](C)C[C@@H](N(C)C)[C@@H]2O)[C@@](C)(O)C[C@H](C)CN(C)[C@@H](C)[C@@H]2OC(=O)O[C@@]12C | 0.015 (≈ 0.0155 µM) | 2 (≈ 2.06 µM) | 32 (≈ 33 µM) | 64 (≈ 66 µM) | ≥ 128 | 8 (≈ 8.25 µM) | 64 (≈ 66 µM) | 0.25 (≈ 0.258 µM) | 4 (≈ 4.13 µM) | – | – | – | – | 512 | 256
CC[C@H]1OC(=O)[C@@H](C)[C@H](O[C@@H]2C[C@](C)(OC)[C@H](OC(=O)NNC(=O)/C=C/c3ccc(OC)c(OC)c3)[C@@H](C)O2)[C@H](C)[C@H](O[C@H]2O[C@@H](C)C[C@@H](N(C)C)[C@@H]2O)[C@@](C)(O)C[C@H](C)CN(C)[C@@H](C)[C@H](OC(=O)NCc2ccccc2)[C@@]1(C)O | 2 (≈ 1.77 µM) | 64 (≈ 56.6 µM) | 0.5 (≈ 0.442 µM) | 4 (≈ 3.54 µM) | 64 (≈ 56.6 µM) | 0.06 (≈ 0.0531 µM) | 2 (≈ 1.77 µM) | 0.25 (≈ 0.221 µM) | 64 (≈ 56.6 µM) | – | – | – | – | – | –
CC[C@H]1OC(=O)[C@@H](C)[C@H](O[C@@H]2C[C@](C)(OC)[C@H](OC(=O)NNC(=O)/C=C/c3ccc(Br)cc3)[C@@H](C)O2)[C@H](C)[C@H](O[C@H]2O[C@@H](C)C[C@@H](N(C)C)[C@@H]2O)[C@@](C)(O)C[C@H](C)CN(C)[C@@H](C)[C@H](OC(=O)NCc2ccc(OC)cc2)[C@@]1(C)O | 0.25 (≈ 0.212 µM) | 0.5 (≈ 0.424 µM) | 1 (≈ 0.848 µM) | 2 (≈ 1.7 µM) | 16 (≈ 13.6 µM) | 0.25 (≈ 0.212 µM) | 2 (≈ 1.7 µM) | 0.5 (≈ 0.424 µM) | 1 (≈ 0.848 µM) | 256 | 256 | – | – | – | –
CC[C@H]1OC(=O)[C@H](C)[C@@H](O[C@H]2C[C@@](C)(OC)[C@@H](O)[C@H](C)O2)[C@H](C)[C@@H](O[C@@H]2O[C@H](C)C[C@H](N(C)C)[C@H]2O)[C@](C)(O)C[C@@H](C)C(=O)[C@H](C)[C@@H](O)[C@]1(C)O [ERYTHROMYCIN] | 8 (≈ 10.9 µM) | > 128 | 0.06 (≈ 0.0818 µM) | 0.12 (≈ 0.164 µM) | ≥ 128 | 0.03 (≈ 0.0409 µM) | 0.25 (≈ 0.341 µM) | 0.12 (≈ 0.164 µM) | 256 (≈ 349 µM) | – | – | – | – | – | –
